{"source": "ChEMBL document CHEMBL4219069", "about": "“In silico studies, synthesis and pharmacological evaluation to explore multi-targeted approach for imidazole analogues as potential cholinesterase inhibitors with neuroprotective role for Alzheimer's disease” (Bioorg Med Chem, 2018)", "key": {"Acetylcholinesterase [1]": {"molecular_target": "Acetylcholinesterase (Electrophorus electricus, UniProt O42275)", "sequence (O42275 whole entry)": "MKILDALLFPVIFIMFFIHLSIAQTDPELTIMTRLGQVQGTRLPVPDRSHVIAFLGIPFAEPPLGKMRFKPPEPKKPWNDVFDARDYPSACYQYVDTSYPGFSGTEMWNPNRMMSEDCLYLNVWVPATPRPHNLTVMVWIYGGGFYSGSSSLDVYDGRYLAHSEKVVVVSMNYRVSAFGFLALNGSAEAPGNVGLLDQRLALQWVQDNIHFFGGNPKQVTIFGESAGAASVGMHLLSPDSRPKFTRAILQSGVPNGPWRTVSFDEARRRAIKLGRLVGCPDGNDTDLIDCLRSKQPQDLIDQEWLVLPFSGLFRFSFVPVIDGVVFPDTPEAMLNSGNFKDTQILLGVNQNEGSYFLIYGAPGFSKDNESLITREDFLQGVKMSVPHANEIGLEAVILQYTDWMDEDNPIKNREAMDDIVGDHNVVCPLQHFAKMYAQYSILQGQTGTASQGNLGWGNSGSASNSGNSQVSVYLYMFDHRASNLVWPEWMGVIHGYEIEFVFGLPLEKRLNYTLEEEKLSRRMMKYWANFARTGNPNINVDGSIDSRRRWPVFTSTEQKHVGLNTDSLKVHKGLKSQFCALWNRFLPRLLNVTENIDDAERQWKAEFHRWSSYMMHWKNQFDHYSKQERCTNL", "assay": "Inhibition of electric eel AChE using acetylthiocholine iodide as substrate preincubated for 15 mins followed by substrate addition and measured for 45 mins by Ellmans microplate assay"}, "Mus musculus [2]": {"tested_on": "Mus musculus", "assay": "Reversal of scopolamine-induced memory impairment in Swiss albino mouse assessed as decrease in transfer latency time at 50 to 100 mg/kg, po administered for 8 days followed by scopolamine challenge after 60 mins of last dose measured after 45 mins by elevated plus maze test", "type": "functional, organism-based", "procedure,_shortened": "(§1)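 Swiss albino mice (20–25 g, both sexes) were acclimatized 15 days and had five 5-min baseline trials on the elevated plus maze. Oral vehicle, test or piracetam (200 mg/kg) was given for 8 days. Scopolamine 0.4 mg/kg i.p. followed 1 h after the last dose. Training started 45 min later: each mouse was placed at the open-arm end facing away, and transfer latency was timed until all four legs entered a closed arm.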"}, "Mus musculus [3]": {"tested_on": "Mus musculus", "assay": "Toxicity in Swiss albino mouse assessed as effect on autonomic reflexes at 800 mg/kg, po administered for 14 consecutive days", "type": "organism-based", "conditions": "in vivo", "procedure,_shortened": "(§2)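 Acute oral toxicity per OECD-423 in Swiss albino mice (20–25 g), 3 male + 3 female per group, acclimatized 15 days; suspension in water with 1% w/v sodium carboxymethylcellulose, given p.o. at 900 then 800 mg/kg. Clinical signs, behaviour (awareness, mood, CNS excitation/depression, autonomic reflexes) and mortality observed at 15 min–72 h and up to 14 days.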"}, "Mus musculus [4]": {"tested_on": "Mus musculus", "assay": "Toxicity in Swiss albino mouse assessed as CNS excitation at 800 mg/kg, po administered for 14 consecutive days", "type": "organism-based", "conditions": "in vivo", "procedure,_shortened": "as §2"}, "[5]": {"assay": "Toxicity in Swiss albino mouse assessed as mortality at 900 mg/kg, po administered for 14 consecutive days", "type": "organism-based", "conditions": "in vivo", "procedure,_shortened": "as §2"}, "Brain": {"tested_on": "Brain", "assay": "Antioxidant activity in brain homogenate (unknown origin) assessed as decrease in TBARS formation by UV-visible spectrophotometric method", "type": "functional, tissue-based", "procedure,_shortened": "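Brain tissue homogenate mixed with test sample at five concentrations, SDS, 20% acetic acid and […], then heated at 95°C for 60 min. After cooling, the chromogen was extracted into butanol:pyridine (15:1) and centrifuged. Absorbance of the organic layer was read at 532 nm against a blank, in duplicate. % inhibition of TBARS = (Abs control − Abs sample)×100/Abs control.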"}, "Mus musculus [6]": {"tested_on": "Mus musculus", "assay": "Toxicity in Swiss albino mouse assessed as CNS depression at 800 mg/kg, po administered for 14 consecutive days", "type": "organism-based", "conditions": "in vivo", "procedure,_shortened": "as §2"}, "Mus musculus [7]": {"tested_on": "Mus musculus", "assay": "Reversal of scopolamine-induced memory deficit in Swiss albino mouse assessed as increase in step down latency time at 50 to 100 mg/kg, po administered for 8 days followed by scopolamine challenge by step down inhibitory avoidance test", "type": "functional, organism-based", "procedure,_shortened": "(§3)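 Done after the EPM session in the same mouse groups: oral test dosing for 8 days, then scopolamine 0.4 mg/kg i.p. Training used Cook's pole apparatus, a wooden platform on a bronze-bar grid, with each mouse placed on the platform and allowed to step down. 24 h later the mouse was lowered onto the platform and step-down latency was timed. Dunnett post-test was applied.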"}, "Mus musculus [8]": {"tested_on": "Mus musculus", "assay": "Toxicity in Swiss albino mouse assessed as effect on behavior at 800 mg/kg, po administered for 14 consecutive days", "type": "organism-based", "conditions": "in vivo", "procedure,_shortened": "as §2"}, "Mus musculus [9]": {"tested_on": "Mus musculus", "assay": "Toxicity in Swiss albino mouse assessed as mortality at 800 mg/kg, po administered for 14 consecutive days", "type": "organism-based", "conditions": "in vivo", "procedure,_shortened": "as §2"}, "Mus musculus [10]": {"tested_on": "Mus musculus", "assay": "Toxicity in Swiss albino mouse assessed as effect on mood at 800 mg/kg, po administered for 14 consecutive days", "type": "organism-based", "conditions": "in vivo", "procedure,_shortened": "as §2"}, "Cholinesterase": {"molecular_target": "Cholinesterase (Equus caballus, UniProt P81908)", "sequence (P81908 whole entry)": "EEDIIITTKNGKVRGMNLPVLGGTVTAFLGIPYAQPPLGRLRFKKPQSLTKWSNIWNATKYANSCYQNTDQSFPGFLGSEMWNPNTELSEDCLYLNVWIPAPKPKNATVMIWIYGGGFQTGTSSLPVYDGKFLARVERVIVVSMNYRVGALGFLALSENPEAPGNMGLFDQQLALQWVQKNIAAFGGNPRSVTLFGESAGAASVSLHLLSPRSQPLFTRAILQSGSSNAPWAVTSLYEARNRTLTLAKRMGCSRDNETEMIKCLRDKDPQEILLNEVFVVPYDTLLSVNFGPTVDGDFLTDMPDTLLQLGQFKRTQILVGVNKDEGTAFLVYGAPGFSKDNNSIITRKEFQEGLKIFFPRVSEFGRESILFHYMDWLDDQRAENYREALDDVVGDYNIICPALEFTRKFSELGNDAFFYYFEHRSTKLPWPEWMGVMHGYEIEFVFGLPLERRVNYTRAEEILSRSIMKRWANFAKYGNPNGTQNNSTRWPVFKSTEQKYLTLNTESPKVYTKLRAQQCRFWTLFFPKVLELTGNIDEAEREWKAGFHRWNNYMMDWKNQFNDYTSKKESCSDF", "assay": "Inhibition of equine serum BuChE using S-butyrylthiocholine chloride as substrate preincubated for 15 mins followed by substrate addition and measured for 45 mins by Ellmans microplate assay"}, "Mus musculus [11]": {"tested_on": "Mus musculus", "assay": "Toxicity in Swiss albino mouse assessed as effect on awareness at 800 mg/kg, po administered for 14 consecutive days", "type": "organism-based", "conditions": "in vivo", "procedure,_shortened": "as §2"}, "[12]": {"molecular_target": "Cholinesterase (Equus caballus) (UniProt P81908)", "sequence (P81908 whole entry)": "as above", "assay": "Inhibition of equine serum BChE at 10 uM using S-butyrylthiocholine chloride as substrate preincubated for 15 mins followed by substrate addition and measured for 45 mins by Ellmans microplate assay", "procedure,_shortened": "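BuChE Ellman microplate assay at single 10 µM concentration: 0.1 M sodium phosphate buffer pH 8, sample in DMSO (1% final DMSO), 15 min room-temperature preincubation, then DTNB and S-butyrylthiocholine chloride; absorbance at 412 nm for 45 min, corrected by enzyme-free blanks. Quadruplicate, repeated at least twice; percent inhibition ± SD.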"}, "Mus musculus [13]": {"tested_on": "Mus musculus", "assay": "Reversal of scopolamine-induced memory impairment in Swiss albino mouse assessed as decrease in transfer latency time at 50 mg/kg, po administered for 8 days followed by scopolamine challenge after 60 mins of last dose measured after 45 mins by elevated plus maze test", "type": "functional, organism-based", "procedure,_shortened": "as §1"}, "Mus musculus [14]": {"tested_on": "Mus musculus", "assay": "Reversal of scopolamine-induced memory deficit in Swiss albino mouse assessed as increase in step down latency time at 50 mg/kg, po administered for 8 days followed by scopolamine challenge by step down inhibitory avoidance test", "type": "functional, organism-based", "procedure,_shortened": "as §3"}, "Mus musculus [15]": {"tested_on": "Mus musculus", "assay": "Reversal of scopolamine-induced memory deficit in Swiss albino mouse assessed as increase in step down latency time at 200 mg/kg, po administered for 8 days followed by scopolamine challenge by step down inhibitory avoidance test", "type": "functional, organism-based", "procedure,_shortened": "(§4)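 Swiss albino mice (20–25 g, both sexes), dosed p.o. once daily for eight days; scopolamine HBr 0.4 mg/kg i.p. given 1 h after the last dose. Transfer latency on elevated plus maze (open to closed arm, all four legs) recorded 45 min after scopolamine, after five 5-min pre-trials. Step-down latency on Cook's pole apparatus measured 24 h after training. Dunnett post-test.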"}, "Mus musculus [16]": {"tested_on": "Mus musculus", "assay": "Reversal of scopolamine-induced memory impairment in Swiss albino mouse assessed as decrease in transfer latency time at 200 mg/kg, po administered for 8 days followed by scopolamine challenge after 60 mins of last dose measured after 45 mins by elevated plus maze test", "type": "functional, organism-based", "procedure,_shortened": "as §4"}, "Acetylcholinesterase [17]": {"molecular_target": "Acetylcholinesterase (Homo sapiens, UniProt P22303)", "sequence (P22303 whole entry)": "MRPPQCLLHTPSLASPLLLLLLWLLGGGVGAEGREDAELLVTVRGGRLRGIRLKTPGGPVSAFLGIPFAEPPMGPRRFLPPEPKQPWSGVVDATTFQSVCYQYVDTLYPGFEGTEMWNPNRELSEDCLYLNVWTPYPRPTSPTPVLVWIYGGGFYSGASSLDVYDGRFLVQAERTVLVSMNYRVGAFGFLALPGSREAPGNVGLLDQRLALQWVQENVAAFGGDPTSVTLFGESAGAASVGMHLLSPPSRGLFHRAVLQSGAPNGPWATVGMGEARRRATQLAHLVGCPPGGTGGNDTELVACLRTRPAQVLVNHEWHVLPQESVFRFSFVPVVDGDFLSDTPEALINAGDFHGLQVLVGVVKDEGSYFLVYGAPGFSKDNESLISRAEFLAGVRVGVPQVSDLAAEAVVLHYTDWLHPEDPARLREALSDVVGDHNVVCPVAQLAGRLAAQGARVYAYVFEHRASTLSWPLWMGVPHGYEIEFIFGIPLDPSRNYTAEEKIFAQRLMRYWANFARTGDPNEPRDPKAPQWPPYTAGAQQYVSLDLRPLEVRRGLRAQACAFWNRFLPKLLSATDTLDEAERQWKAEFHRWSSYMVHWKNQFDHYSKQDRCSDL", "assay": "Inhibition of AChE (unknown origin)"}}, "note": "Calls of active or inactive are those of the source. The rule behind the calls is not given here.", "data": [{"smiles": "COc1cc(-c2nc(-c3ccccc3)c(-c3ccccc3)[nH]2)cc(OC)c1OC", "values": [{"measurement": "IC50", "setting": "Acetylcholinesterase [1]", "value": "Not Active"}, {"measurement": "Activity", "setting": "Mus musculus [2]", "value": "Active"}, {"measurement": "Activity", "setting": "Mus musculus [3]", "value": "Non-Toxic"}, {"measurement": "Activity", "setting": "Mus musculus [4]", "value": "Non-Toxic"}, {"measurement": "mortality at 14 days", "setting": "[5]", "value": 50, "unit": "%"}, {"measurement": "IC50", "setting": "Brain", "value": 61.3, "unit": "µM"}, {"measurement": "Activity", "setting": "Mus musculus [6]", "value": "Non-Toxic"}, {"measurement": "Activity", "setting": "Mus musculus [7]", "value": "Active"}, {"measurement": "Activity", "setting": "Mus musculus [8]", "value": "Non-Toxic"}, {"measurement": "Activity", "setting": "Mus musculus [9]", "value": "Non-Toxic"}, {"measurement": "Activity", "setting": "Mus musculus [10]", "value": "Non-Toxic"}, {"measurement": "IC50", "setting": "Cholinesterase; read-out: IC50", "value": 4.99, "unit": "µM"}, {"measurement": "Activity", "setting": "Mus musculus [11]", "value": "Non-Toxic"}, {"measurement": "inhibition", "setting": "[12]", "value": 81.3, "unit": "%"}]}, {"smiles": "Oc1ccc(-c2nc(-c3ccccc3)c(-c3ccccc3)[nH]2)cc1", "values": [{"measurement": "IC50", "setting": "Brain", "value": 62.4, "unit": "µM"}, {"measurement": "inhibition", "setting": "[12]", "value": "inactive"}]}, {"smiles": "Oc1cccc(-c2nc(-c3ccccc3)c(-c3ccccc3)[nH]2)c1", "values": [{"measurement": "IC50", "setting": "Acetylcholinesterase [1]; read-out: IC50", "value": 5.33, "unit": "µM"}, {"measurement": "Activity", "setting": "Mus musculus [13]", "value": "Active"}, {"measurement": "IC50", "setting": "Brain", "value": 61.8, "unit": "µM"}, {"measurement": "Activity", "setting": "Mus musculus [14]", "value": "Active"}, {"measurement": "IC50", "setting": "Cholinesterase", "value": "Not Active"}, {"measurement": "inhibition", "setting": "[12]", "value": "inactive"}]}, {"smiles": "NC(=O)CN1CCCC1=O", "values": [{"measurement": "Activity", "setting": "Mus musculus [15]", "value": "Active"}, {"measurement": "Activity", "setting": "Mus musculus [16]", "value": "Active"}]}, {"smiles": "c1ccc(-c2nc[nH]c2-c2ccccc2)cc1", "values": [{"measurement": "IC50", "setting": "Brain", "value": 93.2, "unit": "µM"}, {"measurement": "inhibition", "setting": "[12]", "value": 13, "unit": "%"}]}, {"smiles": "CCc1nn(CCCN2CCN(c3cccc(Cl)c3)CC2)c(=O)n1CCOc1ccccc1", "note": "[NEFAZODONE]", "values": [{"measurement": "IC50", "setting": "Acetylcholinesterase [17]", "value": 1040, "unit": "nM"}]}, {"smiles": "CCCCOc1ccc(C(=O)CCN2CCCCC2)cc1", "note": "[DYCLONINE]", "values": [{"measurement": "IC50", "setting": "Acetylcholinesterase [17]", "value": 181, "unit": "nM"}]}, {"smiles": "COc1ccc(-c2nc(-c3ccccc3)c(-c3ccccc3)[nH]2)cc1OC", "values": [{"measurement": "IC50", "setting": "Brain", "value": 94, "unit": "µM"}, {"measurement": "inhibition", "setting": "[12]", "value": "inactive"}]}, {"smiles": "COc1cc(-c2nc(-c3ccccc3)c(-c3ccccc3)[nH]2)cc(OC)c1O", "values": [{"measurement": "IC50", "setting": "Brain", "value": 264, "unit": "µM"}, {"measurement": "inhibition", "setting": "[12]", "value": "inactive"}]}, {"smiles": "Oc1ccc(-c2nc(-c3ccccc3)c(-c3ccccc3)[nH]2)cc1O", "values": [{"measurement": "IC50", "setting": "Brain", "value": 59.4, "unit": "µM"}, {"measurement": "inhibition", "setting": "[12]", "value": 79.5, "unit": "%"}]}, {"smiles": "COc1cccc(-c2nc(-c3ccccc3)c(-c3ccccc3)[nH]2)c1", "values": [{"measurement": "IC50", "setting": "Brain", "value": 86.5, "unit": "µM"}, {"measurement": "inhibition", "setting": "[12]", "value": 19.2, "unit": "%"}]}, {"smiles": "O=C1O[C@H]([C@@H](O)CO)C(O)=C1O", "note": "[ASCORBIC ACID]", "values": [{"measurement": "IC50", "setting": "Brain", "value": 38.8, "unit": "µM"}]}, {"smiles": "c1ccc(-c2nc(-c3ccccc3)c(-c3ccccc3)[nH]2)cc1", "values": [{"measurement": "IC50", "setting": "Brain", "value": 106, "unit": "µM"}, {"measurement": "inhibition", "setting": "[12]", "value": "inactive"}]}, {"smiles": "Oc1ccccc1-c1nc(-c2ccccc2)c(-c2ccccc2)[nH]1", "values": [{"measurement": "IC50", "setting": "Brain", "value": 101, "unit": "µM"}, {"measurement": "inhibition", "setting": "[12]", "value": 13.7, "unit": "%"}]}]}
